Source: PubChem
Shown are actives, neighbours in structure and some others; about 1.3% of the full set was active somewhere.
DDE Tn7 FP inh = inhibitors of Tn7 peptide binding to human fibrin DD(E). P02675. FP displacement of FITC-Tn7 peptide from fibrin DD(E); 0% = median of compound wells per plate. inhibition, % at 8.3 µM. actives 0.13% (n = 370,000);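 active means inhibition above the mean of compounds falling within the control limits plus 3 SD of them, cut at about 14% in these data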;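 further: 0% = plate median of compound wells and 100% = 10 µM Aha-Tn7 peptide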
Target sequence (P02675 whole entry, looked up): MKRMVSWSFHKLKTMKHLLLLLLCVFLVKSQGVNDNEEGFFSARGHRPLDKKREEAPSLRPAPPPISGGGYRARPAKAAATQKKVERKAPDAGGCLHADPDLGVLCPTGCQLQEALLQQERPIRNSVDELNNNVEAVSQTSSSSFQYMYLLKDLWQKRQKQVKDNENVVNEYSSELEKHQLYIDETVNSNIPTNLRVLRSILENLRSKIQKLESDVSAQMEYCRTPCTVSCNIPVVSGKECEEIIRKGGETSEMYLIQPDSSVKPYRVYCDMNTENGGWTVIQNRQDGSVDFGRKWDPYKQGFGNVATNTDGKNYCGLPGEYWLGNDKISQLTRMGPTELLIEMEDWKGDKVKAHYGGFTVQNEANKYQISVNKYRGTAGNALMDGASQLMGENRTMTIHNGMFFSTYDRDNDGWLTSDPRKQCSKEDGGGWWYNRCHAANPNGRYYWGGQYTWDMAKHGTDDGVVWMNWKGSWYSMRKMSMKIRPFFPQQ
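Also added: labelled Tn7 tracer, 0.1 µM; Assay system: human fibrin DD(E) protein; Amount: 2 µM fibrin DD(E); Schedule: 10 min compound pre-incubation, 3 h probe incubation at room temperature; Repeats: one replicate per compound; Read-out basis: percent inhibition; Measured by: fluorescence polarization of the labelled Tn7 tracer.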
CRFR2-BP ag = agonists of human CRF-binding protein/CRF-R2 receptor complex | HEK293 CRF-R2/CRF-BP, calcium dye fluorescence (FLIPR); percent of saturating CRF peptide response | activation, % at 13.2 µM | actives 0.46% (n = 350,000);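 active means activation of at least 50%, plus an integration ratio under a set limit after plate pattern correction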;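 further: plate controls were neutral control wells without compound for no effect and CRF at EC100 for full effect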
CRFBP-R2 block = blocks CRF-induced signaling of the CRF-BP/CRF-R2 complex; HEK293 CRF-R2/CRF-BP, CRF-induced calcium fluorescence; inhibition, % at 11.8 µM; actives 0.59% (n = 350,000);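 active means inhibition of the ligand-induced calcium signal above about 50% at the single tested concentration, limit read from the data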
Tn6 DDE FP = DD(E)-Tn6 binding inhibition, primary FP screen | P02675 | Fibrin DD(E) TRITC-Tn6 fluorescence polarization displacement | inhibition, % at 8.3 µM | actives 0.21% (n = 370,000);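 active means inhibition above a per-campaign cutoff: mean of compounds within control limits plus 3 SD, cut at about 15% in these data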;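 further: 0% = median of all compound wells on the plate and 100% = blocking peptide control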
DDE Tn7 confirm = confirmation of inhibitors of Tn7 binding to human fibrin DD(E) | shares compounds with DDE Tn7 FP inh | FP displacement of TRITC-Tn7 peptide from DD(E); 0% set at plate's compound-well median | inhibition, % at 8.3 µM | actives 5% (n = 460) | AID 720628;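 active means inhibition above the campaign cutoff, the mean of compounds within control limits plus 3 SD, cut at about 14% in these data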;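 further: 100% = median FP of high control wells holding Aha-Tn7 inhibitor peptide; displacers lower polarization since freed probe rises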
Tn7 DDE ctr = counter-screen for inhibitors of Tn7 peptide binding to fibrin DD(E); shares compounds with DDE Tn7 FP inh; AID 720633; TRITC-Tn7 probe displacement, fluorescence polarization; actives 3% (n = 460); inhibition, % at 8.3 µM;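 active means inhibition above the cutoff, the mean of compounds lying between the control bounds plus 3 SD of those compounds, cut at about 17% in these data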;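 further: 0% = median of compound sample wells and 100% = excess unlabeled Aha-Tn7 peptide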
* marks the source's active call; other numbers are inactive results; . = no result shown.

SMILES	DDE Tn7 FP inh	CRFR2-BP ag	CRFBP-R2 block	Tn6 DDE FP	DDE Tn7 confirm	Tn7 DDE ctr
CC(=O)Nc1cc(-c2ccccc2N(C)C)cn2c(-c3ccc(S(C)(=O)=O)cc3)cnc12	26*	.	.	4	-5	-5
Cc1cc(C(=O)O)ccc1N/C=C1\CCCC(C)C1=O (stereo not given)	2	-1	3	6	.	.
O=C(c1cccs1)N1CCC(Cc2ccccc2)CC1	14*	-1	4	-10	-6	-8
COc1ccc2[nH]c(=O)c(CN(C)C(=O)c3ccncc3)cc2c1	15*	0	8	-1	-2	-4
Cc1cc2nc3c(=O)[nH]c(=S)[nH]c3nc2cc1NC(=O)C(F)(F)F	16*	17	-5	4	-7	-10
CCc1cc(=O)oc2cc(C)cc(OCC(=O)C(C)(C)C)c12	9	-9	-15	3	.	.
CC(=O)Nc1ccc(NC(=O)CCCCCN2C(=O)c3ccccc3C2=O)cc1	14*	1	-18	3	-5	-5
COC(=O)C1CCCN(C(=O)C(Cc2ccc3c(c2)OCO3)NC(C)=O)C1 (stereo not given)	-10	.	.	2	.	.
CCCCN1CCS(=O)(=O)N(Cc2cn(Cc3cccc(Cl)c3)nn2)C(C(=O)OC)C1 (stereo not given)	5	.	.	-11	.	.
CC(=O)Nc1ccc(C(=O)CSc2nnc(-c3ccc(O)cc3)n2CC2CCCO2)cc1 (stereo not given)	6	1	1	-2	.	.
COc1ccc(NC(=O)C(c2cc3c(cc2[N+](=O)[O-])OCO3)N(C)c2ccccc2)cc1 (stereo not given)	15*	90*	-241	2	-5	-5
COc1ccc(CN2CCN(Cc3ccco3)CC2)c(OC)c1	14*	1	3	8	2	0
NS(=O)(=O)c1ccc(CNC(=S)Nc2ccc(F)c(Cl)c2)cc1	4	-1	-39	1	.	.
CSc1ccccc1NC(=O)COC(=O)c1cnc(C)cn1	14*	0	-2	-2	-1	-6
CC(C)Cc1ccc([C@H](C)C(=O)O)cc1	3	0	-3	5	.	.
CCOC(=O)CC[C@@H]1CC[C@]2(CCCN(Cc3nccn3C)C2)O1	-5	.	.	-5	.	.
C=CCOc1ccc(/C=C/C(=O)N2CCCN(S(=O)(=O)c3c(C)noc3C)CC2)cc1	15*	-2	13	8	6	-2
CCN1C(=O)[C@H]2[C@@H](c3ccc(C)cc3)N3C(=O)N(c4ccc(OC)cc4)C(=O)[C@@]3(C)[C@H]2C1=O	16*	0	5	1	-7	-13
COc1ccccc1N(C)S(=O)(=O)c1ccc(C(=O)OCC(=O)NCC(F)(F)F)cc1	14*	-1	-7	-4	-2	-9
N#Cc1ccc(Cl)cc1NC(=O)COC(=O)c1cccc(S(=O)(=O)N2CCOCC2)c1	14*	-2	1	4	6	-5
Cc1ccc(C2CC(=O)Nc3cc4c(cc32)OCO4)o1 (stereo not given)	15*	0	22	14	6	3
CCC(CC)C(=O)c1c[nH]c(C(=O)NCc2ccccc2)c1	14*	-1	22	-1	0	-2
O=S1(=O)c2ccc(N3CC[C@@H](O)C3)cc2OCCCN1C1CC1	2	.	.	-5	.	.
COC(=O)C1CN(Cc2cn(CCC3OCCO3)nn2)CCS(=O)(=O)N1Cc1ccccc1 (stereo not given)	-1	.	.	-12	.	.
O=C(Cc1ccccc1F)Nc1nnc(-c2cccnc2)s1	-4	.	.	4	.	.
SMILES	DDE Tn7 FP inh	CRFR2-BP ag	CRFBP-R2 block	Tn6 DDE FP	DDE Tn7 confirm	Tn7 DDE ctr
COC(=O)[C@]12C[C@H](CC(=O)N3CCC(c4ccccc4)CC3)C(=O)N(Cc3cccc4ccccc34)C1=C[C@H](C(C)(C)C)O[C@@H]2C	2	.	.	-6	.	.
CN1CCN(c2ccc3c(c2)Oc2ccccc2CN(Cc2cn(Cc4ccc(C(F)(F)F)cc4)nn2)S3(=O)=O)CC1	-5	.	.	1	.	.
COc1ccc(CNC2CCC23CCC(C)CC3)cc1 (stereo not given)	-3	.	.	1	.	.
CC(CCc1ccco1)NC(=O)Cn1ncc2c(=O)oc3ccccc3c21 (stereo not given)	15*	-6	27	-6	0	-4
Fc1cccc(CCN2C(=S)NC[C@@H]2Cc2ccccc2)c1	15*	-1	-1	2	4	1
COc1ccc(CC(=O)NCc2n[nH]c(=S)n2-c2ccccc2OC)cc1	15*	0	-4	2	-4	-16
COC(=O)[C@]12C[C@H](CC(=O)NCc3ccc(OC)c(OC)c3)C(=O)N(Cc3cccc4ccccc34)C1=C[C@H](C1CCCC1)O[C@@H]2C	-12	.	.	1	.	.
CC(C)CCN1C(=O)c2cccc3c(N)ccc(c23)C1=O	49*	166*	-101	8	8	-1
Cc1ccc(C(C(=O)NCC2CCCO2)N(Cc2ccccc2F)C(=O)Cn2nnc(-c3cccs3)n2)cc1 (stereo not given)	19*	2	-2	1	10	6
CCOC(=O)[C@]12CCCC3=C1N(CCC3)C(=O)[C@@H](CC(=O)N1CCN(C(=O)c3ccco3)CC1)C2	2	.	.	-3	.	.
CCOC(=O)[C@@]12CCCC3=C1N(CCC3)C(=O)[C@H]2CC(=O)N1CCN(C(=O)C2CC2)CC1	-5	.	.	2	.	.
Oc1cccc(Nc2ccccc2)c1	14*	0	5	2	7	4
CC1(C)c2[nH]c3ccccc3c2C[C@@H]2C(=O)N(Cc3ccc(F)cc3)C(=O)N21	17*	-1	-18	3	13	9
CC(C)=CCC/C(C)=C/CNCC(=O)N1c2ccccc2[C@]2(C)C[C@@H]3C(=O)N(C/C=C(\C)CCC=C(C)C)CC(=O)N3[C@H]12	1	.	.	7	.	.
COc1cc(O)c(C(CCN2CCOCC2)c2ccc(N(C)C)cc2)c(OC)c1 (stereo not given)	14*	0	-15	10	-7	-6
COC(=O)c1cccc(Cn2ccc3ccc(-c4ccc5ccn(C(=O)C6CCC6)c5c4)cc32)c1	4	.	.	9	.	.
O=[N+]([O-])c1cccc(S(=O)(=O)N2CN(c3ccc(Br)cc3)c3nc4ccccc4nc32)c1	17*	3	9	-6	8	1
CCCN(C(=O)COC(=O)COc1c(C)cccc1C)c1c(N)n(Cc2ccccc2)c(=O)[nH]c1=O	14*	1	3	-7	0	-3
O=C(CN1C(=O)NC2(CCCc3ccccc32)C1=O)c1ccc(F)cc1 (stereo not given)	1	0	-10	-9	.	.
CCCCOCCCNC(=O)C[C@H]1C[C@@]2(C(=O)OC)C(=C[C@H](COCc3ccccc3)O[C@@H]2C)N(Cc2ccc(Cl)cc2Cl)C1=O	-3	.	.	3	.	.
CN(C)S(=O)(=O)c1cccc(NC(=O)C2CCN(S(=O)(=O)c3cccs3)CC2)c1	14*	36	-22	-4	-6	-7
NS(=O)(=O)c1cccc(NC(=O)c2ccccc2NS(=O)(=O)c2ccc(F)cc2)c1	-6	2	-13	3	.	.
